Tests used:
[1] = tested on: L1210; assay: Micromolar concentration required to inhibit the growth of L1210 cells by 50% was determined; assay type: functional; conditions: Mus musculus, read-out: ID50 (the source's name)
[2] = tested on: L1210; assay: Micromolar concentration required to inhibit the growth of L1210 cells by 90% was determined; assay type: functional, Mus musculus
[3] = tested on: Mus musculus; assay: […] percent increase in life span of mice injected intraperitoneally with P-388 leukemia after administration (50 mg/kg)/day; assay type: functional
Summary of the method: (§1)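 P-388 leukemia cells (10^6) implanted intraperitoneally in mice on day 0, following a standard National Cancer Institute protocol. Drug was given daily on days 1-9, or on days 1, 5 and 9 for some analogues. Dose level is as in each line.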

[4] = tested on: Mus musculus; assay: Tested for antitumor activity in vivo and the weight change in grams for the tumor in mouse was determined; assay type: functional
Summary of the method: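 Mice received 10^6 P-388 leukemia cells intraperitoneally on day 0, following the standard NCI protocol. Drug was injected daily on days 1-9, or only on days 1, 5 and 9 for certain analogues.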

[5] = tested on: Mus musculus; assay: […] percent increase in life span of mice injected intraperitoneally with P-388 leukemia after administration (1.25 mg/kg)/day; assay type: functional; summary of the method: as §1
[6] = tested on: Mus musculus; assay: […] percent increase in life span of mice injected intraperitoneally with P-388 leukemia after administration (8 mg/kg)/day; assay type: functional; summary of the method: as §1
[7] = tested on: Mus musculus; assay: […] percent increase in life span of mice injected intraperitoneally with P-388 leukemia after administration (33 mg/kg)/day; assay type: functional; summary of the method: as §1
[8] = tested on: Mus musculus; assay: […] percent increase in life span of mice injected intraperitoneally with P-388 leukemia after administration (12.5 mg/kg)/day; assay type: functional; summary of the method: as §1
[9] = tested on: Mus musculus; assay: […] percent increase in life span of mice injected intraperitoneally with P-388 leukemia after administration (20 mg/kg)/day; assay type: functional; summary of the method: as §1
[10] = tested on: Mus musculus; assay: […] percent increase in life span of mice injected intraperitoneally with P-388 leukemia after administration (5 mg/kg)/day; assay type: functional; summary of the method: as §1
[11] = tested on: Mus musculus; assay: In vivo percent increase in life span of mice injected intraperitoneally with P-388 leukemia after administration (25 mg/kg)/day
[12] = tested on: Mus musculus; assay: […] percent increase in life span of mice injected intraperitoneally with P-388 leukemia after administration (10 mg/kg)/day; assay type: functional; summary of the method: as §1
[13] = tested on: Mus musculus; assay: […] percent increase in life span of mice injected intraperitoneally with P-388 leukemia after administration (1 mg/kg)/day; assay type: functional; summary of the method: as §1
[14] = tested on: Mus musculus; assay: […] percent increase in life span of mice injected intraperitoneally with P-388 leukemia after administration (100 mg/kg)/day; assay type: functional; summary of the method: as §1
[15] = tested on: Mus musculus; assay: […] percent increase in life span of mice injected intraperitoneally with P-388 leukemia after administration (16 mg/kg)/day; assay type: functional; summary of the method: as §1
[16] = tested on: Mus musculus; assay: […] percent increase in life span of mice injected intraperitoneally with P-388 leukemia after administration (400 mg/kg)/day; assay type: functional; summary of the method: as §1
[17] = tested on: Mus musculus; assay: […] percent increase in life span of mice injected intraperitoneally with P-388 leukemia after administration (6.25 mg/kg)/day; assay type: functional; summary of the method: as §1
[18] = tested on: Mus musculus; assay: […] percent increase in life span of mice injected intraperitoneally with P-388 leukemia after administration (40 mg/kg)/day; assay type: functional; summary of the method: as §1

Row | Compound | IC50 [1] [nM] | ID90 [2] [nM] | Weight change [4] [g] | also measured
1 | COC1CC(C)(O)Cc2cc3c(c(O)c21)C(=O)c1c(O)cc2c(c1C3=O)OC1OC2(C)C(O)C(N(C)C=O)C1O (stereo not given) | 4300 | >5000 |  | 
2 | COC1C(C)OC(OC2CC(C)(O)Cc3cc4c(c(O)c32)C(=O)c2c(O)cc3c(c2C4=O)OC2OC3(C)C(OC(C)=O)C(N(C)C)C2OC(C)=O)C(OC)C1(C)OC (stereo not given) | 76 | 210 | -0.6 | ILS [3]: 41%
3 | CNC1C(O)C2Oc3c(cc(O)c4c3C(=O)c3cc5c(c(O)c3C4=O)C(OC)CC(C)(O)C5)C(C)(O2)C1O (stereo not given) | 380 | 110 | -1.3 | ILS [5]: 73%
4 | CSC1CC(C)(O)Cc2cc3c(c(O)c21)C(=O)c1c(O)cc2c(c1C3=O)OC1OC2(C)C(O)C(N(C)C)C1O (stereo not given) | 130 | 340 | -3.1 | ILS [6]: 37%
5 | CNC1C(O)C2Oc3c(cc(O)c4c3C(=O)c3cc5c(c(O)c3C4=O)C(OC3OC(C)C(OC)C(C)(OC)C3OC)CC(C)(O)C5)C(C)(O2)C1O (stereo not given) | 880 | >1000 | -0.6 | ILS [7]: 24%
6 | COC1CC(C)(O)Cc2cc3c(c(O)c21)C(=O)c1c(O)cc2c(c1C3=O)OC1OC2(C)C(O)C(N(C)C)C1O (stereo not given) | 61 | 130 | -0.4 | ILS [8]: 197%
7 | COC1C(C)OC(OC2CC(C)(O)Cc3cc4c(c(OC(C)=O)c32)C(=O)c2c(O)cc3c(c2C4=O)OC2OC3(C)C(OC(C)=O)C(N(C)C)C2OC(C)=O)C(OC)C1(C)OC (stereo not given) | 17 | 41 | -0.1 | ILS [9]: 37%
8 | COC1C(C)OC(OC2CC(C)(O)Cc3cc4c(c(O)c32)C(=O)c2c(O)cc3c(c2C4=O)OC2OC3(C)C(O)C(N(C)C)C2O)C(OC)C1(C)OC (stereo not given) | 180 | 270 | -0.2 | ILS [10]: 93%
9 | COC(=O)C1c2cc3c(c(O)c2C(OC2OC(C)C(OC)C(C)(OC)C2OC)CC1(C)O)C(=O)c1c(O)cc2c(c1C3=O)OC1OC2(C)C(O)C(N(C)C=O)C1O (stereo not given) | > 1000 | >1000 | -0.1 | ILS [11]: 12%
10 | C#CCOC1CC(C)(O)Cc2cc3c(c(O)c21)C(=O)c1c(O)cc2c(c1C3=O)OC1OC2(C)C(O)C(N(C)C)C1O (stereo not given) | 150 | 320 | -0.7 | ILS [12]: 41%
11 | COC(=O)[C@@H]1c2cc3c(c(O)c2[C@@H](O[C@@H]2O[C@@H](C)[C@H](OC)[C@@](C)(OC)[C@H]2OC)C[C@]1(C)O)C(=O)c1c(O)cc2c(c1C3=O)O[C@H]1O[C@@]2(C)[C@@H](O)[C@@H](N(C)C)[C@@H]1O | 78 | 180 | -0.5 | ILS [13]: 49%
12 | CN(C)C1C(O)C2Oc3c(cc(O)c4c3C(=O)c3cc5c(c(O)c3C4=O)CCC(C)(O)C5)C(C)(O2)C1O (stereo not given) | 940 | 1760 | -1.2 | ILS [14]: 21%
13 | CNC1C(O)C2Oc3c(cc(O)c4c3C(=O)c3cc5c(c(O)c3C4=O)C(OC3OC(C)C(OC)C(C)(OC)C3OC)CC(C)(O)C5C(=O)OC)C(C)(O2)C1O (stereo not given) | 360 | 900 | -0.5 | ILS [11]: 59%
14 | CN(C)C1C(O)C2Oc3c(cc(O)c4c3C(=O)c3cc5c(c(O)c3C4=O)C(OCCBr)CC(C)(O)C5)C(C)(O2)C1O (stereo not given) | 24 | 71 | -1.3 | ILS [15]: 60%
15 | COC(=O)C1c2cc3c(c(O)c2CCC1(C)O)C(=O)c1c(O)cc2c(c1C3=O)OC1OC2(C)C(O)C(N(C)C)C1O (stereo not given) | 580 | 1510 | -0.7 | ILS [3]: 27%
16 | CN(C)C1C(O)C2Oc3c(cc(O)c4c3C(=O)c3cc5c(c(O)c3C4=O)C(N=[N+]=[N-])CC(C)(O)C5)C(C)(O2)C1O (stereo not given) | 830 | 1760 | -0.3 | ILS [10]: 33%
17 | COc1c2c(cc3c1C(OC)CC(C)(O)C3)C(=O)c1c3c(cc(O)c1C2=O)C1(C)OC(O3)C(O)C(N(C)C)C1O (stereo not given) | 4500 | 9700 | 0.6 | ILS [9]: 25%
18 | CN(C)C1C(O)C2Oc3c(cc(O)c4c3C(=O)c3cc5c(c(O)c3C4=O)CCC(C)(O)C5C(=O)O)C(C)(O2)C1O (stereo not given) | 5600 | 14500 | 0.2 | ILS [16]: -4%
19 | COC(=O)C1c2cc3c(c(O)c2C(OC2OC(C)C(OC)C(C)(OC)C2OC)CC1(C)O)C(=O)c1c(O)cc2c(c1C3=O)OC1OC2(C)C(OC(C)=O)C(N(C)C)C1OC(C)=O (stereo not given) | 69 | 185 | -0.3 | ILS [17]: 3%
20 | COCCNC1CC(C)(O)Cc2cc3c(c(O)c21)C(=O)c1c(O)cc2c(c1C3=O)OC1OC2(C)C(O)C(N(C)C)C1O (stereo not given) | 1040 | 2910 | 0.2 | ILS [18]: 40%
21 | C=CCOC1CC(C)(O)Cc2cc3c(c(O)c21)C(=O)c1c(O)cc2c(c1C3=O)OC1OC2(C)C(O)C(N(C)C)C1O (stereo not given) | 180 | 530 | 0.3 | ILS [10]: 25%
22 | COC1C(C)OC(OC2CC(C)(O)Cc3cc4c(c(O)c32)C(=O)c2c(O)cc3c(c2C4=O)OC2OC3(C)C(O)C(N(C)C=O)C2O)C(OC)C1(C)OC (stereo not given) | > 1000 | >1000 | 0.1 | ILS [3]: 0%
23 | CN(C)C1C(O)C2Oc3c(cc(O)c4c3C(=O)c3cc5c(c(O)c3C4=O)C(N)CC(C)(O)C5)C(C)(O2)C1O (stereo not given) | 970 | 2000 | 0.2 | ILS [18]: 47%
